Results reported in ChEMBL document CHEMBL1955834, “Disparate SAR data of griseofulvin analogues for the dermatophytes Trichophyton mentagrophytes, T. rubrum, and MDA-MB-231 cancer cells” (J Med Chem, 2012).
Calls of active or inactive are those of the source. The rule behind the calls is not given here.

Columns and labels:
SCC114 = assay: Cytotoxicity against human SCC114 cells by phenotype-based spindle multipolarity assay; format: functional, cell-based
MDA-MB-231 [1] = assay: Cytotoxicity against human MDA-MB-231 cells assessed as cell viability after 48 hrs by MTT assay; format: functional, cell-based; conditions: MDA-MB-231, 48 h
Summary of the method: (§1)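 MDA-MB-231 cells were grown in L-15 with 10% FCS at 37 °C and seeded at (2-3) × 10^4 per well. Exposure was 24 and/or 48 h, then MTT for at least 4 h, with absorbance read at 570/630 nm. Each condition had at least 3 replicates, reported as mean ± SD of a representative experiment repeated at least three times.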

Trichophyton rubrum [2] = assay: Antifungal activity against Trichophyton rubrum IBT 29284 at 50 uM after 7 days by micro broth dilution method; format: functional; conditions: for inhibition at 50 µM: IBT 29284, 168 h
Summary of the method: (§2)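 T. rubrum IBT29284 was tested by broth microdilution using a 4-fold dilution series of 10 concentrations from 50 μM down to 0.2 μM, with 1% DMSO. The inoculum followed CLSI M38-A2, set to OD530 0.90–1.5 and diluted 50-fold in RPMI/MOPS at pH 7.00. Incubation was 7 days at 37 °C, read by OD. IC50 came from a variable-slope sigmoidal fit.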

[3] = system: Trichophyton mentagrophytes; assay: Antifungal activity against Trichophyton mentagrophytes IBT 2724 after 7 days by micro broth dilution method; format: functional, organism-based; conditions: IBT 2724, 168 h
Summary of the method: (§3)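 T. mentagrophytes IBT2724 was tested by broth microdilution using an 8-fold dilution series of 10 concentrations from 50 μM down to 0.4 μM, with 1% DMSO. The inoculum was prepared per CLSI M38-A2, adjusted to OD530 0.90–1.5 and diluted 50-fold in RPMI/MOPS at pH 7.00. Plates ran 7 days at 37 °C with an OD read-out. IC50 came from a variable-slope sigmoidal fit.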

Trichophyton rubrum [4] = assay: Antifungal activity against Trichophyton rubrum IBT 29284 after 7 days by micro broth dilution method; format: functional, organism-based; conditions: IBT 29284, 168 h; summary of the method: as §2
[5] = system: Trichophyton mentagrophytes; assay: Antifungal activity against Trichophyton mentagrophytes IBT 2724 at 50 uM after 7 days by micro broth dilution method; format: functional; conditions: for inhibition at 50 µM: IBT 2724, 168 h; summary of the method: as §3
MDA-MB-231 [6] = assay: Cytotoxicity against human MDA-MB-231 cells assessed as cell viability at 50 uM after 48 hrs by MTT assay; format: functional; conditions: for inhibition at 50 µM: MDA-MB-231, 48 h; summary of the method: as §1
[7] = Drug degradation in phosphate buffered saline at pH 7.4 assessed as compound hydrolysis after 48 hrs; format: physicochemical; conditions: read-out: Drug degradation
Summary of the method: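 Oximes were held in PBS at pH 7.4 for 48 h, and hydrolysis to the parent ketones was monitored.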

In the case of COC1=CC(=O)C[C@@H](C)[C@]12Oc1c(Cl)c(OC)cc(OCc3ccccc3)c1C2=O, the inhibition (SCC114) is reported as “inactive”, the IC50 (MDA-MB-231 [1]) is reported as 20000 nM and the inhibition (Trichophyton rubrum [2]) is reported as “inactive”. It also gave an IC50 [3] of 250 nM.
With COc1cc(OC)c2c(c1Cl)O[C@]1(C2=O)C(Oc2ccccc2)=CC(=O)C[C@H]1C the IC50 (MDA-MB-231 [1]) was 7200 nM, the IC50 (Trichophyton rubrum [4]) was 6100 nM and the IC50 [3] was 1600 nM.
For CCCOC1=CC(=O)[C@@]2(Oc3c(Cl)c(OC)cc(OC)c3C2=O)[C@H](C)C1, the inhibition (SCC114) was “inactive”, the IC50 (MDA-MB-231 [1]) was 43000 nM and the inhibition (Trichophyton rubrum [2]) was “inactive”. The inhibition at 50 µM [5] was under 50%.
In the case of COc1cccc(COC2=CC(=O)C[C@@H](C)[C@]23Oc2c(Cl)c(OC)cc(OC)c2C3=O)c1, the IC50 (MDA-MB-231 [1]) is reported as 8100 nM, the IC50 (Trichophyton rubrum [4]) is reported as 960 nM and the IC50 [3] is reported as 140 nM.
For COc1cc(O)c(Cl)c2c1C(=O)[C@@]1(O2)C(=O)C=C(O)C[C@H]1C, the inhibition (MDA-MB-231 [6]) was “inactive”, the inhibition (Trichophyton rubrum [2]) was “inactive” and the inhibition [5] was “inactive”.
In the case of COc1cc(OC)c2c(c1Cl)O[C@@]1(C(=O)C=C(OCC3CC3)C[C@H]1C)C2=O, the inhibition (SCC114) is reported as “inactive”, the IC50 (MDA-MB-231 [1]) is reported as 52000 nM and the inhibition (Trichophyton rubrum [2]) is reported as “inactive”. It also gave an inhibition at 50 µM [5] of under 50%.
For COC1=C(I)C(=O)C[C@@H](C)[C@]12Oc1c(Cl)c(OC)cc(OC)c1C2=O, the IC50 (MDA-MB-231 [1]) was 22000 nM, the inhibition (Trichophyton rubrum [2]) was “inactive” and the inhibition at 50 µM [5] was under 50%.
In the case of COc1cc(OC)c2c(c1Cl)O[C@@]1(C(=O)C=C(OC3CCCC3)C[C@H]1C)C2=O, the inhibition (SCC114) is reported as “inactive”, the IC50 (MDA-MB-231 [1]) is reported as 27000 nM and the inhibition (Trichophyton rubrum [2]) is reported as “inactive”. For the same molecule, the inhibition at 50 µM [5] was under 50%.
In the case of COc1cc(OC)c2c(c1Cl)O[C@@]1(C(=O)C=C(Cl)C[C@H]1C)C2=O, the IC50 (MDA-MB-231 [1]) is reported as 1000 nM, the inhibition (Trichophyton rubrum [2]) is reported as “inactive” and the inhibition [5] is reported as “inactive”.
With COc1cc(OC)c2c(c1Cl)O[C@]1(C2=O)C(OCC2CC2)=CC(=O)C[C@H]1C the IC50 (MDA-MB-231 [1]) was 9400 nM, the IC50 (Trichophyton rubrum [4]) was 1500 nM and the IC50 [3] was 60 nM.
With COc1ccc(COC2=CC(=O)C[C@@H](C)[C@]23Oc2c(Cl)c(OC)cc(OC)c2C3=O)cc1 the inhibition at 50 µM (MDA-MB-231 [6]) was under 50%, the inhibition (Trichophyton rubrum [2]) was “inactive” and the inhibition [5] was “inactive”.
Work on CCCCCOc1cc(OC)c(Cl)c2c1C(=O)[C@@]1(O2)C(OC)=CC(=O)C[C@H]1C yielded an inhibition at 50 µM (MDA-MB-231 [6]) of under 50%, an inhibition at 50 µM (Trichophyton rubrum [2]) of under 50% and an IC50 [3] of 170 nM.
In the case of COc1cc(OC)c2c(c1Cl)O[C@]1(C2=O)C(OCc2cccc3ccccc23)=C/C(=N\O)C[C@H]1C, the IC50 (MDA-MB-231 [1]) is reported as 8300 nM, the inhibition (Trichophyton rubrum [2]) is reported as “inactive” and the degraded at 48 h [7] is reported as under 5%. For the same molecule, the inhibition [5] was “inactive”.
Molecule CCOC1=CC(=O)C[C@@H](C)[C@]12Oc1c(Cl)c(OC)cc(OC)c1C2=O has an IC50 (MDA-MB-231 [1]) of 13000 nM, an IC50 (Trichophyton rubrum [4]) of 690 nM and an IC50 [3] of 250 nM.
For COc1cc(OC)c2c(c1Cl)O[C@]1(C2=O)C(OCc2ccc(C)cc2)=CC(=O)C[C@H]1C, the IC50 (MDA-MB-231 [1]) was 1800 nM, the IC50 (Trichophyton rubrum [4]) was 1000 nM and the IC50 [3] was 240 nM.
With COc1cc(OC)c2c(c1Cl)O[C@@]1(C(=O)C=C(OCc3ccccc3)C[C@H]1C)C2=O the inhibition (SCC114) was “inactive”, the inhibition at 50 µM (MDA-MB-231 [6]) was under 50% and the inhibition (Trichophyton rubrum [2]) was “inactive”. For the same molecule, the inhibition at 50 µM [5] was under 50%.
Molecule CCCOC1=C(I)C(=O)C[C@@H](C)[C@]12Oc1c(Cl)c(OC)cc(OC)c1C2=O has an IC50 (MDA-MB-231 [1]) of 8000 nM, an IC50 (Trichophyton rubrum [4]) of 1600 nM and an IC50 [3] of 230 nM.
With COc1cc(OC)c2c(c1Cl)O[C@]1(C2=O)C(OCc2cccc3ccccc23)=CC(=O)C[C@H]1C the IC50 (MDA-MB-231 [1]) was 13000 nM, the IC50 (Trichophyton rubrum [4]) was 2600 nM and the IC50 [3] was 250 nM.
In the case of COc1cccc(COC2=CC(=O)[C@@]3(Oc4c(Cl)c(OC)cc(OC)c4C3=O)[C@H](C)C2)c1, the IC50 (MDA-MB-231 [1]) is reported as 25000 nM, the inhibition (Trichophyton rubrum [2]) is reported as “inactive” and the inhibition at 50 µM [5] is reported as under 50%.
With COC1=CC(=O)C[C@@H](C)[C@]12Oc1c(Cl)c(OC)cc(O)c1C2=O the inhibition (MDA-MB-231 [6]) was “inactive”, the inhibition (Trichophyton rubrum [2]) was “inactive” and the inhibition at 50 µM [5] was under 50%.
In the case of COc1cc(OC)c2c(c1Cl)O[C@]1(C2=O)C(=O)C(C)(C)C(=O)C[C@H]1C, the inhibition (MDA-MB-231 [6]) is reported as “inactive”, the inhibition (Trichophyton rubrum [2]) is reported as “inactive” and the inhibition [5] is reported as “inactive”.
In the case of COc1cc(OC)c2c(c1Cl)O[C@]1(C2=O)C(OCc2cccnc2)=CC(=O)C[C@H]1C, the IC50 (MDA-MB-231 [1]) is reported as 10000 nM, the inhibition at 50 µM (Trichophyton rubrum [2]) is reported as under 50% and the IC50 [3] is reported as 350 nM.
With COc1cc(OC)c2c(c1Cl)O[C@]1(C2=O)C(OC2CCCC2)=CC(=O)C[C@H]1C the IC50 (MDA-MB-231 [1]) was 3200 nM, the IC50 (Trichophyton rubrum [4]) was 2500 nM and the IC50 [3] was 240 nM.
In the case of COC1=CC(=O)C[C@@H](C)[C@]12Oc1c(Cl)c(OC)cc(OCc3cccc4ccccc34)c1C2=O, the IC50 (MDA-MB-231 [1]) is reported as 17000 nM, the inhibition (Trichophyton rubrum [2]) is reported as “inactive” and the inhibition [5] is reported as “inactive”.
